Assay results taken from ChEMBL document CHEMBL3091376, “Design, synthesis and in vitro anticancer evaluation of 4,6-diamino-1,3,5-triazine-2-carbohydrazides and -carboxamides” (Bioorg Med Chem Lett, 2013).
Structures can show the parent of a compound that is named as a salt. Peptide text beside a SMILES is read from it. * marks the point of attachment. Cbz = O=C(OCc1ccccc1)*

Columns and labels:
[1] = Growth inhibition of human MCF10A cells after 72 hrs by CellTiter-Blue assay; format: cell-based; conditions: MCF-10A
Method in brief: (§1)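 CellTiter-Blue viability assay after 72 h exposure to test compound. IC50 (μM) reported as the mean of triplicates with standard deviation. Some values are approximate owing to low solubility in medium.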

MDA-MB-231 = experiment: Growth inhibition of human MDA-MB-231 cells after 72 hrs by CellTiter-Blue assay; format: functional, cell-based; conditions: MDA-MB-231, 72 h; method in brief: as §1
MCF7 = experiment: Growth inhibition of human MCF7 cells after 72 hrs by CellTiter-Blue assay; format: functional, cell-based; conditions: MCF7, 72 h; method in brief: as §1

Q: For `COc1cccc2c1C(=O)c1c(O)c3c(c(O)c1C2=O)C[C@@](O)(C(=O)CO)C[C@@H]3O[C@H]1C[C@H](N)[C@H](O)[C@H](C)O1` [DOXORUBICIN HYDROCHLORIDE], which IC50 [1] is on record?
A: 1110 nM

Q: With `CC(C)C[C@@H](C=O)NC(=O)[C@H](CC(C)C)NC(=O)[C@H](CC(C)C)NC(=O)OCc1ccccc1` [MG-132] (Cbz-Leu-Leu-Leu-aldehyde) as the compound, how does the IC50 [1] read?
A: 290 nM

Q: And the IC50 (MDA-MB-231)?
A: 180 nM

Q: What about the IC50 (MCF7) of the same compound?
A: 130 nM
